Here are results for 2 compounds from ChEMBL document CHEMBL4376883, “Discovery and Optimization of Small Molecules Targeting the Protein-Protein Interaction of Heat Shock Protein 90 (Hsp90) and Cell Division Cycle 37 as Orally Active Inhibitors for the Treatment of Colorectal Cancer” (J Med Chem, 2020).

Active and inactive are the calls of the source. The rule behind the calls is not given here.

For one test, the system named is Mus musculus. Nature of the test: In vivo inhibition of HSP90-CDC37 protein-protein interaction in human HCT116 cells xenografted BALB/c mouse assessed as reduction in CDK4 level at 40 to 80 mg/kg, po administered once daily for 21 days measured post-last dose by immunohistochemical analysis. Type of test: functional, organism-based. In short, it runs like this: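 Tumours from the 21-day daily oral xenograft study (40 or 80 mg/kg) were formalin-fixed and cut into 4 µm paraffin sections. Peroxidase quenched with 3% H₂O₂; antigen retrieval by boiling in 10 mM citrate, pH 6.0. Blocked with 3% BSA; anti-CDK4 at 4 °C overnight; secondary 20 min at 37 °C. DAB detection, haematoxylin counterstain, viewed at 200×.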
A general note: In xenograft studies the graft and the host belong to different species.

For test [1], the target named is T1, Heat shock protein HSP90 (Homo sapiens, UniProt P07900+P08238). Nature of the test: Binding affinity to recombinant […] HSP90 N-terminal domain (9 to 236 residues) (unknown origin) expressed in Escherichia coli BL21 (DE3) assessed as change in melting temperature by SYPRO dye based thermal shift assay. In short, it runs like this:
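Hsp90 N-terminal domain (10 µM) mixed with compound at 200, 100, 50 or 10 µM in 1× PBS, pH 8.0, with 6× SYPRO Orange. Heated from room temperature to 99 °C at 1 °C/min; fluorescence read at 492 nm excitation and 610 nm emission.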

Test [2] has as its system Heat shock protein HSP 90-alpha (Homo sapiens), P07900 [E47A]. Nature of the test: Binding affinity to recombinant […] HSP90 E47A mutant N-terminal domain (9 to 236 residues) (unknown origin) expressed in Escherichia coli BL21 (DE3) at 200 uM by NMR spectra analysis.
The target in test [3] is T1, Heat shock protein HSP90. Nature of the test: Binding affinity to HSP90 in human HCT116 cells assessed as change in melting temperature measured after 12 hrs by CETSA. The class given is cell-based. In short, it runs like this:
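HCT116 cells near 90% confluence were treated 12 h with 20 µM compound or DMSO, then washed and resuspended in PBS. Aliquots heated 3 min at 37–75 °C, freeze-thawed three times in liquid nitrogen and centrifuged. Hsp90 detected by Western blot with β-actin reference; Tm taken from band grey levels. Three independent experiments.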

In test [4] the target is T2, Heat shock protein HSP 90-beta/Hsp90 co-chaperone Cdc37 (Homo sapiens) (UniProt P08238+Q16543). Nature of the test: Inhibition of His-tagged HSP90/GST-tagged Cdc37 (unknown origin) protein-protein interaction at 100 uM measured after 1 hr by HTRF assay relative to control. The class given is protein-complex assay. In short, it runs like this:
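His-Hsp90 and GST-Cdc37 were premixed at a final 80 nM in PBS with 200 mM KF, pH 7.4. Compound was added and the mix incubated 1 h at 37 °C, then read by HTRF. Inhibition rate was taken at 100 μM compound.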
In general terms: TR-FRET usually uses a lanthanide donor and a delayed reading to cut background.

The subject of test [5] is Heat shock protein HSP 90-alpha (Homo sapiens), P07900 [Q133A]. Nature of the test: Binding affinity to recombinant […] HSP90 Q133A mutant N-terminal domain (9 to 236 residues) (unknown origin) expressed in Escherichia coli BL21 (DE3) at 200 uM by NMR spectra analysis.
Test [6] deals with Heat shock protein HSP 90-alpha (Homo sapiens), P07900 [R46A]. Nature of the test: Binding affinity to recombinant […] HSP90 R46A mutant N-terminal domain (9 to 236 residues) (unknown origin) expressed in Escherichia coli BL21 (DE3) at 200 uM by NMR spectra analysis.
In test [7] the test system is HCT-116. Nature of the test: Antitumor activity against human HCT116 cells xenografted in po dosed BALB/c mouse assessed as tumor growth inhibition administered once daily for 21 days. The class given is functional, organism-based. In short, it runs like this:
(§1)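 1×10^7 HCT116 cells mixed 3:1 with Matrigel were injected into the flanks of 6-week-old BALB/c nude mice, which were randomised into groups. Dosing started at mean tumour volume 125 mm³: daily oral gavage for 21 days in 0.9% saline with 5% DMSO at 40 or 80 mg/kg. Tumour volume measured daily by calipers (length×width²/2); n = 6. Tumours fixed in 4% formaldehyde, paraffin-embedded, 4 µm H&E sections.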

The target of test [8] is T2, Heat shock protein HSP 90-beta/Hsp90 co-chaperone Cdc37 (Homo sapiens). Nature of the test: Inhibition of HSP90-CDC37 protein-protein interaction in human HCT116 cells assessed as reduction in CDK4 expression up to 10 uM measured after 12 hrs by coimmunoprecipitation-based Western blot assay. The class given is cell-based. In short, it runs like this:
(§2)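 HCT116 cells grown to ~90% confluence in 10 cm dishes, exposed to compound or DMSO for 12 h, then washed with ice-cold PBS and lysed in RIPA buffer (50 mM Tris, 150 mM NaCl, 1% NP-40, protease inhibitors, pH 7.4) for 1 h on ice. Hsp90 was immunoprecipitated with protein A/G magnetic beads over 3 h. Western blots probed Hsp90, Cdc37 and CDK4.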

In test [9] the test system is HCT-116. Nature of the test: Antitumor activity against human HCT116 cells xenografted in BALB/c mouse assessed as reduction in tumor cells at 40 to 80 mg/kg, po administered once daily for 21 days measured post-last dose by H and E staining-based imaging analysis. The class given is functional, organism-based. In short, it runs like this: as §1
Test [10] deals with T2, Heat shock protein HSP 90-beta/Hsp90 co-chaperone Cdc37 (Homo sapiens). Nature of the test: Inhibition of HSP90-CDC37 protein-protein interaction in human HCT116 cells measured after 12 hrs by coimmunoprecipitation-based Western blot assay. The class given is cell-based. In short, it runs like this:
as §2
For orientation: In western blotting, separated proteins are transferred to a membrane and probed.

In test [11] the target is T1, Heat shock protein HSP90. Nature of the test: Binding affinity to recombinant […] HSP90 N-terminal domain (9 to 236 residues) (unknown origin) expressed in Escherichia coli BL21 (DE3) at 200 uM by NMR spectra analysis.
The target of test [12] is T1, Heat shock protein HSP90. Nature of the test: Binding affinity to recombinant […] HSP90 N-terminal domain (9 to 236 residues) (unknown origin) expressed in Escherichia coli BL21 (DE3) at 100 uM by STD NMR spectra analysis. In short, it runs like this:
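STD NMR: 100 µM compound with 5 µM Hsp90 in 20 mM sodium phosphate, 150 mM NaCl, 5% DMSO, pH 7.4. Three independent experiments.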

In test [13] the target is Heat shock protein HSP 90-alpha (Homo sapiens, UniProt P07900). Nature of the test: Binding affinity to recombinant human full-length HSP90alpha by surface plasmon resonance analysis.

In the case of `Cc1cc(C)c(S(=O)(=O)N(CC(=O)O)c2ccc(Nc3ccnc(N4CCNCC4)n3)cc2)c(C)c1`, the inhibition entry (with Mus musculus; in test [8]) was “Active” throughout. The shift in melting temperature (ΔTm) came to 4.75 °C on Heat shock protein HSP90 [1] and 6.39 °C on Heat shock protein HSP90 [3]. The outcome in test [2] was inactive. Further, the inhibition was 97.4% in test [4] and “Dose-dependent effect” in test [10]. Also, the result (in test [5]; in [6]; with HCT-116 [9]; at Heat shock protein HSP90 [11]; on Heat shock protein HSP90 [12]) was Active. In addition, in the test on HCT-116 [7], the TGI entry is “Dose-dependent effect”.
With `Cc1cc(C)n(-c2nc(NN)nc(Nc3ccc(Cl)c(C(F)(F)F)c3)n2)n1`, the dissociation constant Kd in test [13] is 4.98 µM.

Broadly, the inhibition is the relative decrease from the control value, in per cent. What is called ΔTm is the shift of the melting midpoint relative to a reference. What is called Kd is the free concentration of one partner at which half of the binding sites on the other are occupied at equilibrium, for simple one-to-one binding.
